Assays:
MCF7 = test: Cytotoxicity against human MCF7 cells after 72 hrs; assay type: functional, cell-based; conditions: MCF7, 72 h
Tubulin (Homo sapiens) = Tubulin (Homo sapiens) (UniProt P68371+Q9H4B7+P0DPH7+P68366+Q13509+Q71U36+P04350+Q3ZCM7+P07437+P68363+Q9BQE3+Q6PEY2+Q13885+Q9BVA1+Q9BUF5); test: Inhibition of tubulin polymerization (unknown origin) at 5 uM; assay type: protein-complex assay
How it was run: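 Tubulin came from fresh animal brain (species not given), homogenized in cold MES buffer and purified through repeated cold (4 °C) and warm 105,000 g centrifugation cycles, then diluted to 2 mg/mL in MES. Cold tubulin was mixed with ATPNa2 (40 mmol/L stock) and compound. Polymerization was followed as OD350 every 3 min at 37 °C for 30 min.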

[1] = Cytotoxicity against human MCF7/ADR cells after 72 hrs; assay type: functional, cell-based; conditions: NCI/ADR-RES

Compound	IC50 (MCF7) [µM]	inhibition (Tubulin (Homo sapiens)) [%]	IC50 [1] [µM]
C/C1=C/C[C@@H](/C(C)=C/c2csc(C)n2)OC(=O)C[C@H](O)C(C)(C)C(=O)[C@H](C)[C@@H](O)[C@@H](C)CCC1 [EPOTHILONE D]	0.014	43.3	0.01
C/C1=C\C[C@@H](/C(C)=C/c2csc(C)n2)OC(=O)C[C@H](O)C(C)(C)C(=O)[C@H](C)[C@@H](O)[C@@H](C)[C@@H](C)CC1	93.4	–	> 100
C/C1=C/C[C@@H](/C(C)=C/c2csc(C)n2)OC(=O)C[C@H](O)C(C)(C)C(=O)[C@H](C)[C@@H](O)[C@@H](C)[C@@H](C)CC1	35.4	8.5	–
C/C1=C\C[C@@H](/C(C)=C/c2csc(C)n2)OC(=O)C[C@H](O)C(C)(C)C(=O)[C@H](C)[C@@H](O)[C@@H](C)[C@H](C)CC1	7.7	–	7.3
C/C1=C/C[C@@H](/C(C)=C/c2csc(C)n2)OC(=O)C[C@H](O)C(C)(C)C(=O)[C@H](C)[C@@H](O)[C@@H](C)[C@H](C)CC1	0.99	15.7	0.51

— ChEMBL document CHEMBL2424592, “Epothilone D and its 9-Methyl analogues: combinatorial syntheses, conformation, and biological activities” (Eur J Med Chem, 2013)
